Among all 360,000 compounds or so, about 5,400 (1.5%) were called active.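 Rule for the calls: active = inhibition above a per-plate cutoff, the mean inhibition of test compounds on that plate plus 3 SD (cut at about 49% in these data); inactive = the rest.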 This excerpt belongs to a sample that is enriched for actives.
Target: Trace amine-associated receptor 1 (Homo sapiens) (UniProt Q96RJ0)
Experiment: human TAAR1 antagonists, primary screen, Fluo-8 calcium fluorescence, CHO RD-HGA16 cells (AID 624466);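 note: 0% = DMSO plus EC80 beta-PEA response and 100% = DMSO alone without agonist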
Conditions: CHO RD-HGA16 TAAR1, Fluo-8 calcium fluorescence, antagonist; at 3 µM; hits give high values
Procedure, shortened: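 Test system – hTAAR1-expressing CHO RD-HGA16 cells, Gα16-coupled · Reagent – β-PEA at EC80 concentration, post-compound challenge · Compound dosing – 3 µM, single point · Timing – 140 s kinetic read after compound, 140 s after agonist · Detection – Fluo-8 intracellular calcium dye fluorescence, real-time kinetic reads · Control set – DMSO and EC80 PEA controls · Repeats – n of 1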

Sequence of Trace amine-associated receptor 1 (Homo sapiens) (Q96RJ0 whole entry, looked up): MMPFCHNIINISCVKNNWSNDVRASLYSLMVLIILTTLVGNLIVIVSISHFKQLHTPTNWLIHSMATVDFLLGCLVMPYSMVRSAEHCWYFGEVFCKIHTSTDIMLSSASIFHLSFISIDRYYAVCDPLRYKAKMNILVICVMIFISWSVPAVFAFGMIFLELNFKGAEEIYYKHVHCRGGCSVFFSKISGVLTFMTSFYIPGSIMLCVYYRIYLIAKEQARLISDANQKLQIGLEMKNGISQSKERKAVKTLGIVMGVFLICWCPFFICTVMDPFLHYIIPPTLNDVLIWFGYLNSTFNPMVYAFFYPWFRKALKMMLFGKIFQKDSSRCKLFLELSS

| Compound | inhibition |
| --- | --- |
| COc1ccc(OC)c2[nH]c(=O)c(CCNC(=O)C(C)(C)C)cc12 | -17% (inactive) |
| CCn1cc(/C=C2/SC(=S)NC2=O)c(C)n1 | -4.35% (inactive) |
| CC(C)N(C)C(=O)CCc1nnc(CCc2c[nH]c3ccccc23)o1 | -0.9% (inactive) |
| CCOC(=O)N(Cc1ccccc1)C1CC1 | 2.44% (inactive) |
| CCOC(=O)[C@]12CCCC=C1N(CCC1=CCCCC1)C(=O)[C@H](CC(=O)N1CCCCC1)C2 | -49.4% (inactive) |
| O=C(Cc1ccccc1)Nc1c(Cl)ccc2nsnc12 | 3.32% (inactive) |
| COC(=O)c1ccc(C2NC(=O)NC(C)=C2C(=O)N(C)C)cc1 (stereo unspecified) | -4.25% (inactive) |
| O=C(c1ccco1)N1CCN(C(=O)C2CCCN(S(=O)(=O)c3cccc4nsnc34)C2)CC1 (stereo unspecified) | 8.68% (inactive) |
| COc1ccc(CC(N)c2csc(NC(=O)Cc3ccccc3)n2)cc1 (stereo unspecified) | 15.7% (inactive) |
| CCCC[C@@H]1CN=C(N)N1CCc1cc(C(F)(F)F)cc(C(F)(F)F)c1 | 0.75% (inactive) |
| COCCCNC(=O)C[C@H]1C[C@@]2(C(=O)OC)C(=C[C@H](C(C)(C)C)O[C@@H]2C)N(Cc2ccc3c(c2)OCO3)C1=O | -10.8% (inactive) |
| Cc1ccc(CNC(=O)c2cc(-c3ccccc3C)n(CC3CC(c4cccc([N+](=O)[O-])c4)=NO3)n2)cc1 (stereo unspecified) | 7.96% (inactive) |
| C/C(=N\NC(=O)c1cc(-c2ccc(O)cc2)nc2ccccc12)c1cccnc1 | -2.53% (inactive) |
| CNC(=O)CSc1nnc(CCc2ccccc2)n1-c1ccccc1 | 10.8% (inactive) |
| CSc1ccc(S(=O)(=O)N2CCC(C(=O)NCc3ccncc3)CC2)cc1 | -9.01% (inactive) |
| COc1ccc(-c2nc3ccccc3n2CCC(C)C)cc1OC | 19.6% (inactive) |
| CCCCCCN1CCN(C2CN(Cc3cn(Cc4ccc(F)cc4)nn3)S(=O)(=O)C2)CC1 (stereo unspecified) | -26.8% (inactive) |
| CN(c1ccccc1)S(=O)(=O)c1cc(C(=O)Nc2nc3ccccc3[nH]2)ccc1Cl | 59% (active) |
| CCCCc1c(-c2ccc(Br)cc2)ncn1CCc1ccccc1OC | 28.2% (inactive) |
| Cc1ccc(CC2CC(=O)N(c3cc(C)ccc3C)C2=O)cc1 (stereo unspecified) | -18.2% (inactive) |
| CC(C)CC1NC(=O)c2cc(Cl)ccc2-n2c1nc1ccccc1c2=O (stereo unspecified) | -6.66% (inactive) |
| O=CN1CCN(C(=O)c2ccc(Br)o2)CC1 | -11.1% (inactive) |

| Compound | inhibition |
| --- | --- |
| C[C@@H]1ON(C)[C@H]2C[C@H]3c4cc(N5CCOCC5)ccc4CCN3C[C@@H]12 | -3.17% (inactive) |
| CCC(c1nnnn1Cc1ccco1)N(CCc1ccccc1)Cc1cc2cccc(C)c2[nH]c1=O (stereo unspecified) | -1.4% (inactive) |
| O=C(Nc1ccc2ccccc2c1)/C(=C\c1ccc2c(c1)OCO2)NC(=O)c1ccco1 | 12.7% (inactive) |
| CC(C)(C)c1ccc(SCCc2ccncc2)cc1 | 49.2% (active) |
| N#Cc1cccc(NC(=O)COC(=O)c2ccccc2C(=O)c2ccc(Cl)c([N+](=O)[O-])c2)c1 | 71.8% (active) |
| CC(C)CC(=O)NC(=S)NCc1ccccc1 | -16.9% (inactive) |
| Cc1cccc(NC(=O)CN2CCN(CC(=O)NCC3(N4CCCCC4)CCCCC3)CC2)c1C | -28.3% (inactive) |
| CC(C)(C)NC(=O)C(CCc1ccccc1)n1c(=O)c(-c2ccccc2)nc2ccccc21 (stereo unspecified) | -53.9% (inactive) |
| COC(=O)C1=C(C)N(Cc2ccccc2C(F)(F)F)C(=NCC2CC2)NC1c1cccc(Cl)c1 (stereo unspecified) | 1.62% (inactive) |
| COc1ccc(NC(=O)c2cn(-c3ccccc3)nc2SC)cc1 | -11.6% (inactive) |
| CCC(c1nnnn1-c1ccc2c(c1)OCCO2)N1CCN(c2ccc(C(F)(F)F)cn2)CC1 (stereo unspecified) | 24.4% (inactive) |
| Cc1ccc2cc(C)c(N3CCN(c4ccc(F)cc4)CC3)nc2c1 | -19.1% (inactive) |
| O=C(NCCc1c[nH]c2ccccc12)C1CCN(Cc2ccc(Br)cc2)CC1 | 2.79% (inactive) |
| N#Cc1ccc(C(c2nnnn2CCc2ccccc2)N2CCCCCC2)cc1 (stereo unspecified) | 19.8% (inactive) |
| Cc1c(CNCCc2ccccc2)c(C(=O)O)c(C)n1-c1ccccc1 | 65.9% (active) |
| Cc1c(NS(=O)(=O)c2cccc(C(=O)Nc3ccc(SC(F)F)cc3)c2)c(=O)n(-c2ccccc2)n1C | 51.8% (active) |
| C=CCNC(=O)c1cc2nc(C3CC3)cc(C(F)F)n2n1 | 7.57% (inactive) |
| CC(=NNC(=O)c1ccc2nc[nH]c2c1)c1ccc(Br)cc1 | 51.9% (active) |
| C=CCc1cc(S(=O)(=O)c2ccc(O)c(CC=C)c2)ccc1O | 56.9% (active) |
| CCC1CCCCN1CCNS(=O)(=O)c1ccc2c(c1)CCN2C(C)=O (stereo unspecified) | -5.09% (inactive) |
| Nc1ncnc2c1ncn2C1OC(CO)CC1O (stereo unspecified) | -14.9% (inactive) |
| CCOC(=O)C1CSCCS(=O)(=O)N1Cc1ccc(Cl)cc1 (stereo unspecified) | -2.26% (inactive) |

| Compound | inhibition |
| --- | --- |
| Cc1c(C(=O)NCc2ccccc2)cnn1-c1ccccc1 | -4.01% (inactive) |
| CCOC(=O)C1=CN(Cc2ccc(Br)cc2)S(=O)(=O)N(C)C1C (stereo unspecified) | 17.8% (inactive) |
| CCC(C)(C)NC(=O)c1cc([N+](=O)[O-])ccc1N1CCCCC1 | -10.4% (inactive) |
| C=CC[C@@H](Cc1ccc(F)cc1)C(=O)OC[C@H]1CCCN1C(=O)[C@H](CC=C)CC(=O)N(CCO)Cc1ccccc1 | 39.6% (inactive) |
| O=C(OCC(=O)N(CCc1ccccc1)Cc1ccccc1)c1ccccc1[N+](=O)[O-] | 71.1% (active) |
| COC(=O)c1sc(-c2ccc(C(C)(C)C)cc2)cc1NC(=O)/C=C/C(=O)O | 69.3% (active) |
| Cn1c(SCC(=O)N2CCCc3ccccc32)nc2ccccc2c1=O | 59.3% (active) |
| Cc1ccc(-n2c(C)cc(/C=N\NC(=O)CC(=O)NC(C)C)c2C)cc1 | 97.7% (active) |
| Cc1ccc(F)c(S(=O)(=O)NC(=O)C2(C)CCN2C(=O)CCc2cccs2)c1 (stereo unspecified) | -14.2% (inactive) |
| CCCCCCCCN1C(=O)[C@H](CC(=O)NCC23CC4CC(CC(C4)C2)C3)C[C@@]2(C(=O)OC)CCCCC=C12 | -15.3% (inactive) |
| CC1Cc2[nH][nH]c(=O)c2C(C2CC2)O1 (stereo unspecified) | -0.95% (inactive) |
| COc1cc(NC(=O)C2=CC(c3ccco3)=NS(=O)(=O)N2C)cc(OC)c1OC | -8.05% (inactive) |
| CCOC(=O)C1(C)CCCN(C(=O)c2ccc(N(C)C)cc2)C1 (stereo unspecified) | -13.8% (inactive) |
| COc1ccc(-c2cc(C(=O)N(C)Cc3ccccc3)c3ccccc3n2)cc1 | 62.6% (active) |
| NC(=O)C1=C[C@@H](c2csc3ccccc23)C[C@@H](OCc2ccc(CO)cc2)O1 | 17.2% (inactive) |
| Clc1ccccc1Nc1nc(NCc2cccs2)nc2ccsc12 | 7.32% (inactive) |
| O=C(Nc1ccccn1)C1CCN(S(=O)(=O)c2ccccc2)CC1 | 0.4% (inactive) |
| O=C(CSc1nc(-c2ccco2)cc(C(F)(F)F)n1)N1CCc2ccccc2C1 | -4.26% (inactive) |
| O=C(NCc1ccccc1)[C@@H]1CCCN1C(=O)[C@H]1CCCN1C(=O)c1cccc(Cl)c1 | -3.29% (inactive) |
| CCCCNC(=O)Nc1c(C)cc(SC#N)cc1C | 7.39% (inactive) |
| CCCCC[C@H](C)N1C[C@@H](COCc2ccccc2)Oc2cc(N3CCC[C@@H]3CO)ccc2S1(=O)=O | -12.8% (inactive) |
| O=C(Cc1c[nH]c2ccccc12)N/N=C/c1cccc(F)c1 | 15.8% (inactive) |

| Compound | inhibition |
| --- | --- |
| COc1cccc(-c2cc(CNC(=O)[C@@H](Cc3ccccc3)NC(=O)[C@H]3O[C@@H](n4cnc(C(N)=O)n4)[C@H](O)[C@@H]3O)no2)c1 | -23.1% (inactive) |
| COC(=O)C1=C(C)N(Cc2ccc(C(F)(F)F)cc2)C(=NCc2ccccc2)NC1c1ccccc1C(F)(F)F (stereo unspecified) | -9.36% (inactive) |
| COc1ccc(C(=O)N(C)Cc2ccc(OC)c(OC)c2OC)cc1S(=O)(=O)N1CCOCC1 | -9.36% (inactive) |
| Cc1ccc(C)c(N2CCN(C(=O)CCCn3c(=O)c4cccn4c4cccnc43)CC2)c1 | 26% (inactive) |
| CCOc1ccc(S(=O)(=O)NCCC(=O)NNC(=O)c2ccc(F)cc2)cc1 | -12% (inactive) |
| CN1/C(=C\C(=O)c2oc3ccccc3c2N)C(C)(C)c2ccccc21 | 51.5% (active) |
| O=C(COc1ccc(Cl)cc1)Nc1ccccc1CO | 4.17% (inactive) |
| COC(=O)[C@H]1Cc2cnoc2C[C@]1(C)C(=O)O | -4.37% (inactive) |
| COC(=O)C1=C(C)N(Cc2cccc(C(F)(F)F)c2)C(=NCc2ccccc2)NC1c1ccc(Cl)cc1 (stereo unspecified) | 46% (inactive) |
| CNS(=O)(=O)c1cccc(C(=O)OCC(=O)N2c3ccccc3NC(=O)C2(C)C)c1 | 0.12% (inactive) |
| C/C=N/N(c1ccccc1)c1ccccc1 | -13.2% (inactive) |
| C[C@H](NC(=O)[C@@H]1CCCN1C(=O)[C@@H]1CCCN1C(=O)c1ccccc1)c1ccccc1 | 2.01% (inactive) |
| Cc1cccc(NC(=O)c2ccc(COc3ccccc3[N+](=O)[O-])o2)n1 | 51.5% (active) |
| COC(=O)c1ccc2c(c1)S(=O)(=O)NC2C (stereo unspecified) | 4.99% (inactive) |
| Cc1ccnc(NC(=O)C2CCN(S(=O)(=O)c3c(C)c(C)cc(C)c3C)CC2)c1 | 50% (active) |
| COc1ccc(NC(=O)C(c2ccncc2)n2c(=O)c(-c3cc4ccccc4[nH]3)nc3ccccc32)cc1 (stereo unspecified) | -5.75% (inactive) |
| Cc1ccccc1-n1nnc2c(=O)oc3ccccc3c21 | -7.09% (inactive) |
| COc1ccccc1CNC(=O)c1ccc(CS(=O)(=O)c2ccccc2)o1 | 26.5% (inactive) |
| CCCCNc1cccc2c1S(=O)(=O)N[C@@H](C)CO2 | 4.47% (inactive) |
| FC(F)Oc1ccc(NC(=S)NCc2ccco2)cc1Cl | 36.8% (inactive) |

From PubChem BioAssay AID624466 (The Scripps Research Institute Molecular Screening Center, 2012)
